Source: the array DNA melting data of Ke et al. (doi:10.1101/2024.01.08.574731)

How the values were obtained:
[1] = melting temperature; fluorescence melt of hairpins on a sequencing array, two-state fit, raised by 9.35 °C to match UV melts; conditions: sodium 0.088 M
How it was run: (§1)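 Melting temperature and folding enthalpy were obtained by bootstrapped two-state fitting. Fits used Cy3 fluorescence of library hairpins with annealed Cy3 and quencher oligos on a sequenced MiSeq flow cell, imaged in 50 mM Na-HEPES pH 8.0, 25 mM NaCl in 2.5 °C steps up to 60 °C and normalised to pre-quench Cy3 and control constructs. Four replicates were combined by inverse-variance weighting, and fitted temperatures were raised by 9.35 °C to match UV melts.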

[2] = folding enthalpy; higher = less favourable; fluorescence melt of hairpins on a sequencing array, two-state fit; conditions: sodium 0.088 M
How it was run: as §1

Row | Sequence | Tm [1] [°C] | folding enthalpy [2] [kcal/mol]
1 | GGGATCGAAAGATACCC ((((((....))).))) | 51.6 | -21.2
2 | GGGATCGAAAGATATCCC ((((((....)))..))) | 39.8 | -25
3 | GGGATCGAAAGATTCCCC ((((((....)))..))) | 49.3 | -18.8
4 | GGGATCGGAAACGATCTC (.(((((....))))).) | 54.2 | -31.9
5 | GGGATCTCGAAAGAGCCC (((..(((....)))))) | 51.2 | -27.9
6 | GGGATGCGAAAGCAACCC (((.(((....))).))) | 63.6 | -24.4
7 | GGGATGGAAACATCCC ((((((....)))))) | 60.7 | -41.4
8 | GGGATGGGAAACCACCCC (((.(((....))).))) | 47.3 | -32
9 | GGGATTACGAAAGTACCC (((..(((....)))))) | 34.1 | -17.1
10 | GGGCAACGAAAGTTACCC (((.(((....))).))) | 52.2 | -38.9
11 | GGGCAACGAAAGTTCCC (((.(((....)))))) | 47.4 | -22.1
12 | GGGCAAGGAAACTTGTCC ((.((((....)))).)) | 52.3 | -40.7
13 | GGGCACCGAAAGGTCCCC (((.(((....))).))) | 54.7 | -17.8
14 | GGGCACGAAAGTGATCCC ((((((....)))..))) | 50.3 | -19.4
15 | GGGCACGAAAGTGTACCC ((((((....)))..))) | 50.3 | -18.4
16 | GGGCACTCGAAAGAGCCC (((..(((....)))))) | 50.9 | -31.1
17 | GGGCAGACGAAAGTCCCC (((..(((....)))))) | 42.9 | -16.8
18 | GGGCATGGAAACATGTCC ((.((((....)))).)) | 54.3 | -43.4
19 | GGGCCACCGAAAGGTCCC (((..(((....)))))) | 41.3 | -17.8
20 | GGGCCACGAAAGTGCCCC (((.(((....))).))) | 59.3 | -17.3
21 | GGGCCAGGAAACCGGCCC (((((.(....).))))) | 64 | -33.2
22 | GGGCCAGGAAACTGACCC (((.(((....))).))) | 50.4 | -40
23 | GGGCCCCGAAAGGGACCC (((.(((....))).))) | 69 | -26

Row | Sequence | Tm [1] [°C] | folding enthalpy [2] [kcal/mol]
24 | GGGCCCGAAAGGGCGCCC ((((((....)))..))) | 58.2 | -9.86
25 | GGGCCCGAAAGGGGACCC ((((((....)))..))) | 65.1 | -14.4
26 | GGGCCCGAAAGGGTGCCC ((((((....)))..))) | 60.2 | -15.7
27 | GGGCCTCGAAAGAGACCC (((.(((....))).))) | 56 | -43
28 | GGGCCTGCGAAAGCACCC (((..(((....)))))) | 50.5 | -9.63
29 | GGGCCTGGAAACGGGCCC (((((.(....).))))) | 68.9 | -38.7
30 | GGGCCTGGAAACGGGTCC ((.((.(....).)).)) | 50.9 | -26.3
31 | GGGCCTTCGAAAGAACCC (((..(((....)))))) | 30.4 | -7.96
32 | GGGCGACGAAAGTCCCCC (((.(((....))).))) | 55.7 | -31.2
33 | GGGCGAGGAAACCCACCC (((.(.(....).).))) | 30.9 | -16.4
34 | GGGCGAGGAAACTCGTCC ((.((((....)))).)) | 58.2 | -41.5
35 | GGGCGCCCGAAAGGGCCC (((..(((....)))))) | 59.5 | -11.5
36 | GGGCGCGAAAGCGGACCC ((((((....)))..))) | 61.5 | -12.8
37 | GGGCGCGAAAGCGTGCCC ((((((....)))..))) | 64.2 | -19.1
38 | GGGCGGCGAAAGCCCCC (((.(((....)))))) | 65.6 | -17.3
39 | GGGCGTCGAAAGACCCCC (((.(((....))).))) | 59 | -16.6
40 | GGGCGTTCGAAAGAACCC (((..(((....)))))) | 50.3 | -19.9
41 | GGGCTACGAAAGTATCCC (((.(((....))).))) | 48.4 | -29.9
42 | GGGCTCCGAAAGGATCCC (((.(((....))).))) | 53.5 | -44.4
43 | GGGCTCGAAAGAGGACCC ((((((....)))..))) | 49.5 | -20.9
44 | GGGCTCGAAAGAGTGCCC ((((((....)))..))) | 51.3 | -34.1
45 | GGGCTCGGAAACGAGTCC ((.((((....)))).)) | 65.2 | -41
46 | GGGCTCGGAAACGGGCCC ((((.((....)).)))) | 66.9 | -43.6

Row | Sequence | Tm [1] [°C] | folding enthalpy [2] [kcal/mol]
47 | GGGCTGCGAAAGCAACCC (((.(((....))).))) | 60.2 | -38.9
48 | GGGCTGGGAAACCAGCTC (.(((((....))))).) | 58.7 | -26.6
49 | GGGCTGTCGAAAGACCCC (((..(((....)))))) | 44.1 | -18.4
50 | GGGCTTCGAAAGAACCCC (((.(((....))).))) | 47.6 | -20.5
51 | GGGCTTGGAAACGAGCTC (.(((.(....).))).) | 42 | -29.7
52 | GGGGAAACGAAAGTTCCC (((..(((....)))))) | 52 | -22.1
53 | GGGGAAGGAAACTTCCCC (((((((....))))))) | 65 | -30.4
54 | GGGGAAGGAAACTTCTCC ((.((((....)))).)) | 45.4 | -35.5
55 | GGGGACGAAAGTCACCC ((((((....))).))) | 65.7 | -17.6
56 | GGGGACGAAAGTCGACCC ((((((....)))..))) | 48.9 | -18.3
57 | GGGGACGGAAACGTCCTC (.(((((....))))).) | 58.7 | -13.7
58 | GGGGAGAAATCCCC (((((....))))) | 53.5 | -26.6
59 | GGGGAGACGAAAGTCCCC (((..(((....)))))) | 58.1 | -29.6
60 | GGGGAGGGAAACCTCTCC ((.((((....)))).)) | 51.8 | -34.1
61 | GGGGAGGGAAACTTCCCC (((((.(....).))))) | 50.9 | -33
62 | GGGGAGTCGAAAGACCCC (((..(((....)))))) | 54.7 | -29.2
63 | GGGGCAACGAAAGTTCCC (((..(((....)))))) | 47.4 | -25.5
64 | GGGGCAGGAAACTGTCCC (((.(((....))).))) | 61.3 | -39.4
65 | GGGGCCGAAAGGCAACCC ((((((....)))..))) | 57.3 | -15
66 | GGGGCCGAAAGGCAGCCC ((((((....)))..))) | 54 | -14.6
67 | GGGGCCTCGAAAGAGCCC (((..(((....)))))) | 56.8 | -23.8
68 | GGGGCTGGAAACAGTCCC (((.(((....))).))) | 59.1 | -50.6
69 | GGGGGAGGAAACTCCCTC (.(((((....))))).) | 54.6 | -19.3

Row | Sequence | Tm [1] [°C] | folding enthalpy [2] [kcal/mol]
70 | GGGGGAGGAAACTCCTCC ((.((((....)))).)) | 53.4 | -22
71 | GGGGGTACGAAAGTACCC (((..(((....)))))) | 63.4 | -8.56
72 | GGGGGTCGAAAGACACCC (((.(((....))).))) | 67.4 | -35.5
73 | GGGGGTGGAAACGCCCTC (.(((.(....).))).) | 59.5 | -28
74 | GGGGGTGGAAACGCCTCC ((.((.(....).)).)) | 49.7 | -23.7
75 | GGGGGTGGAAACGTCCCC ((((..(....)..)))) | 48.7 | -26.2
76 | GGGGTAGGAAACTATCCC (((.(((....))).))) | 48.9 | -38.4
77 | GGGGTAGGAAACTGCCTC (.((.((....)).)).) | 38 | -25.1
78 | GGGGTCCGAAAGGATCCC (((.(((....))).))) | 67.9 | -36
79 | GGGGTCGAAAGACATCCC ((((((....)))..))) | 46.5 | -17.1
80 | GGGGTCGAAAGACCTCCC ((((((....)))..))) | 51.4 | -11.7
81 | GGGGTCGAAAGACTGCCC ((((((....)))..))) | 41.5 | -16.2
82 | GGGGTGCCGAAAGGCCCC (((..(((....)))))) | 65 | -14.6
83 | GGGGTGGCGAAAGCCCCC (((..(((....)))))) | 62.9 | -14.2
84 | GGGGTTGAAAAACCCC ((((((....)))))) | 66.7 | -34.5
85 | GGGGTTGGAAACAACCTC (.(((((....))))).) | 52.5 | -31.5
86 | GGGTAAACGAAAGTTCCC (((..(((....)))))) | 39.8 | -20.7
87 | GGGTAACGAAAGTTTCCC (((.(((....))).))) | 50.3 | -43
88 | GGGTAAGAAATTACCC ((((((....)))))) | 50.9 | -27.4
89 | GGGTAATCGAAAGATCCC (((..(((....)))))) | 35.9 | -25
90 | GGGTACCGAAAGGTGCCC (((.(((....))).))) | 68.7 | -29.2
91 | GGGTACGAAAGTAAGCCC ((((((....)))..))) | 40.7 | -20.7
